For five compounds, ΔTm and Activity results are on record in ChEMBL document CHEMBL5257161, “Mycobacterium tuberculosis CitA activity is modulated by cysteine oxidation and pyruvate binding” (RSC Med Chem, 2023).

Test [1] deals with T1, Putative citrate synthase 2 (Mycobacterium tuberculosis) (UniProt P9WPD3).
T1 sequence (whole entry): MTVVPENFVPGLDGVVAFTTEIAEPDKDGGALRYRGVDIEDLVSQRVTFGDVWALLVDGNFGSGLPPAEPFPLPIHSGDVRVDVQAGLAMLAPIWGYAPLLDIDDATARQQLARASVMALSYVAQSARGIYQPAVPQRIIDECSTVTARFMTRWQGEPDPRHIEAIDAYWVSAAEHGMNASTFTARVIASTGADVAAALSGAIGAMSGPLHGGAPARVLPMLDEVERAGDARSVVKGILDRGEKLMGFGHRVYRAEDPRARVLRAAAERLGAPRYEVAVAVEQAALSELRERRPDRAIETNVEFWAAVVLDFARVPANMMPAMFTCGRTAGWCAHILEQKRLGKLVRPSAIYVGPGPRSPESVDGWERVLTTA
Description: Binding affinity to Mycobacterium tuberculosis wild type CitA expressed in Escherichia coli cells assessed as change in melting temperature by thermal shift assay. The method, boiled down: (§1)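 Thermal shift used 25 μM purified protein in 50 mM Tris pH 8.0 with 2 mM ligand (sodium pyruvate, OAA, or both), plus Protein Thermal Shift dye at 2X final. ΔTm was taken from the melt-curve derivative relative to protein without ligand.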

Test [2] deals with T1, Putative citrate synthase 2 (Mycobacterium tuberculosis). Description: Binding affinity to Mycobacterium tuberculosis wild type CitA expressed in Escherichia coli cells assessed as change in melting temperature in presence of pyruvate by thermal shift assay. An outline of the steps: as §1
For test [3] the target is unchanged. Description: Inhibition of Mycobacterium tuberculosis wild type CitA expressed in Escherichia coli cells by UV spectrophotometric based analysis. An outline of the steps: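 Michael acceptor compounds were added directly to the DTNB/OAA/AcCoA reaction with 10 nM CitA in 50 mM Tris pH 8.0 at 25 °C, read at 412 nm. The screen used 20 μM compound. Dose–response data were fitted to the Hill equation for apparent IC50. A control measured how fast the compounds react with reaction components.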

Test [4] shares this target. Description: Binding affinity to Mycobacterium tuberculosis wild type CitA expressed in Escherichia coli cells assessed as change in melting temperature in presence of oxaloacetate by thermal shift assay. An outline of the steps: as §1

As to `O=CC(=O)O`, the ΔTm in test [1] is 0.1 °C. Turning to `O=C(O)CC(=O)C(=O)O`, the results for the ΔTm in test [1] and in test [2] were 11.2 °C and 12.3 °C, respectively. For the compound `CC(=O)C(=O)O`, the shift in melting temperature (ΔTm) in test [1] turned out to be 2.31 °C; in test [4], 12.3 °C. In addition, the Activity result in test [3] was “Dose-Dependent Effect”. `CC(=O)CC(=O)O`: the ΔTm in test [1] worked out at 0.19 °C. Same read-out and setting: next, `O=C(O)CO`: 0.15 °C.
